DNMT1 inh – blocks human DNA methyltransferase DNMT1. P26358. DNMT1 molecular beacon, Hinp1I cleavage, fluorescence. inhibition (reported as % activation of signal), % at 10 µM. 360,000 compounds, 0.83% hits; in the data active means inhibition above about 50%
SUMO HTRF inh – blocks human SUMOylation mediated by UBC9; inhibition, % at 35 µM; HTRF SUMOylation assay, SAE1/SAE2 + UBC9, in vitro; P63279; AID 2006; 290,000 compounds, 0.36% hits; in the data active means inhibition above about 50%, passing the limit was not always enough
Scp-1 inhibitor – blocks human Scp-1 phosphatase activity | Q9GZU7 | Recombinant Scp1, phosphopeptide, malachite green phosphate absorbance | inhibition, % at 20 µM | 340,000 compounds, 0.88% hits | AID 493091;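 active means inhibition above about 50% at 20 µM, limit read from the data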;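 further: plate controls were DMSO wells with enzyme for no effect and wells lacking enzyme for full effect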
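Material: truncated SCP-1 phosphatase (76-261aa) / Buffer or medium: 50 mM Tris acetate pH 5.5, 0.005% Tween-20, 10 mM MgCl2 / Compound dosing: one concentration, 20 µM, with 1.0% DMSO / Incubation: 45 min room-temperature reaction, 5 min colour, 30 min stabiliser / Detection: colorimetric free-phosphate detection, absorbance 630 nm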
SUMO1 PPI mod – alters human SUMO1 binding to SIM partners; SUMO1 binding to a labelled peptide, TR-FRET, 1 h; inhibition, % at 20 µM; 360,000 compounds, 0.33% hits; in the data active means inhibition above about 37%
STEP block – blocks human striatal-enriched tyrosine phosphatase; inhibition, % at 20 µM; 360,000 compounds, 0.25% hits; recombinant STEP, OMFP fluorogenic substrate, fluorescence; P54829; AID 588621;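 active means inhibition at 20 µM, scaled per plate between control wells, above about 37%, limit read from the data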;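 further: 0% = DMSO with enzyme and substrate and 100% = substrate only without enzyme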
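System: isolated STEP enzyme; schedule: 20 min enzyme reaction at room temperature, protected from light; medium: Bis-Tris buffer pH 6.0, 2.5 mM DTT, 0.005% Tween 20; signal: fluorescence, 480/540 nm; dosing: single compound dose of 20 µM, 1% DMSO final; also added: OMFP substrate, 25 µM final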
LMPTP block – blocks human LMPTP phosphatase. AID 651560. inhibition, % at 20 µM. recombinant LMPTP-A, OMFP fluorogenic substrate, fluorescence intensity. 360,000 compounds, 0.22% hits;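 active means compounds that cut the enzyme signal by at least half of the control window in the single-dose screen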;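 further: plate controls were DMSO wells with enzyme plus substrate for no effect and substrate without enzyme for full effect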
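Assay system: LMPTP-A, protein tyrosine phosphatase of low molecular weight / Medium: pH 6.0 Bis-Tris buffer with DTT and Triton X-100 / Schedule: 50 min enzyme reaction at room temperature, protected from light / Measured by: endpoint fluorescence intensity from OMFP dephosphorylation / Read-out basis: % inhibition relative to no-enzyme and uninhibited control wells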
DNMT1 interf DR – counter-screen for DNMT1 inhibitors: spectral interference, dose response; shares compounds with DNMT1 inh; molecular beacon fluorescence; IC50, µM; 200 tested, under 10 active; call rule not given here
DNMT1 inh conf – confirmation of human DNMT1 inhibitors | inhibition, % at 10 µM | DNMT1 molecular beacon HinP1I cleavage, fluorescence | AID 602385 | 2,300 compounds, 8% hits | shares compounds with DNMT1 inh;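 active means average inhibition of at least 30% in the single-concentration confirmation test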
Beacon interf – beacon fluorescence artifact counter-screen; shares compounds with DNMT1 inh; DNMT1 molecular beacon spectral interference counterscreen, fluorescence 485/520; 2,300 compounds, 1% hits; AID 602387; activation (fluorescence interference), % at 10 µM;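 active means activation of at least 30% at 10 µM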;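 further: DNMT1 catalytic domain with a HinP1I cleavage step and a FAM/dabcyl DNA beacon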
An asterisk follows results filed as active. A selection: hits, their analogues and other compounds. The true share with any hit is near 1.9%.

What do the screens show for `C/C=C(/C)C(=O)Nc1cccc(C2=NOC3(C2)C[C@H](C(N)=O)N(C(=O)c2ccc(Cl)cc2)C3)c1` (stereo partly drawn)?
DNMT1 inh: -6; SUMO HTRF inh: 30; Scp-1 inhibitor: -6; SUMO1 PPI mod: 4; STEP block: -1; LMPTP block: 2

Results for CCCCNC(=S)N/N=C/c1ccc(C#N)cc1 ?
DNMT1 inh: -1; SUMO HTRF inh: -13; Scp-1 inhibitor: -4; SUMO1 PPI mod: -2; STEP block: 3; LMPTP block: 1

How did COC(=O)c1cc2ccsc2n1Cc1ccccc1F do in these assays?
DNMT1 inh: -3; SUMO HTRF inh: -10; Scp-1 inhibitor: -12; SUMO1 PPI mod: 4; STEP block: -6; LMPTP block: 1

What do the screens show for `O=C(Nc1nc2ccccc2s1)c1cc(-c2ccco2)nc2ccccc12`?
DNMT1 inh: 8; SUMO HTRF inh: 17; Scp-1 inhibitor: 4; SUMO1 PPI mod: 13; STEP block: 1; LMPTP block: 0

What do the screens show for `C(=N\N1CCOCC1)/c1cccs1`?
DNMT1 inh: -2; SUMO HTRF inh: 17; Scp-1 inhibitor: 1; SUMO1 PPI mod: 4; STEP block: 4; LMPTP block: -1

Results for COc1ccc(C2c3c(-c4ccccc4O)n[nH]c3C(=O)N2Cc2ccco2)cc1 (stereo not drawn) ?
DNMT1 inh: 66*; SUMO HTRF inh: -4; Scp-1 inhibitor: -14; SUMO1 PPI mod: -1; STEP block: 0; LMPTP block: 3; DNMT1 inh conf: 1; Beacon interf: 2

What do the screens show for `CCC1Oc2nc(SC)nnc2-c2ccccc2N1C(=O)c1ccccc1` (stereo not drawn)?
DNMT1 inh: 54*; SUMO HTRF inh: 12; Scp-1 inhibitor: -14; SUMO1 PPI mod: -23; STEP block: 2; LMPTP block: 0; DNMT1 inh conf: 5; Beacon interf: 6

What do the screens show for `CCOc1cccc2cc(-c3nnc(NCc4ccc5c(c4)OCO5)s3)c(=O)oc12`?
DNMT1 inh: 70*; SUMO HTRF inh: 48; Scp-1 inhibitor: 1; SUMO1 PPI mod: 1; STEP block: 3; LMPTP block: 33; DNMT1 inh conf: 0; Beacon interf: -5

What do the screens show for `CCOC(=O)c1c(NC(=O)N/N=C/c2ccccc2OCC)sc(C(C)=O)c1C`?
DNMT1 inh: 56*; SUMO HTRF inh: 9; Scp-1 inhibitor: -3; SUMO1 PPI mod: 1; STEP block: 1; LMPTP block: 2; DNMT1 inh conf: 4; Beacon interf: 2

Results for O=C(CCN1C(=O)/C(=C/c2cccc(Br)c2)SC1=S)NNC(=O)c1cccnc1 ?
DNMT1 inh: 71*; SUMO HTRF inh: -7; Scp-1 inhibitor: 1; SUMO1 PPI mod: -13; STEP block: -1; LMPTP block: 11; DNMT1 inh conf: 3; Beacon interf: -1

What do the screens show for `CCc1c(Cl)nc(N)nc1Nc1ccccc1C`?
DNMT1 inh: 75*; Scp-1 inhibitor: -10; SUMO1 PPI mod: -1; STEP block: -3; LMPTP block: 0; DNMT1 inh conf: 1; Beacon interf: 2

What do the screens show for `COC(=O)c1ccccc1S(=O)(=O)NNC(=O)c1nn(C)c(=O)c2ccccc12`?
DNMT1 inh: 53*; Scp-1 inhibitor: -4; SUMO1 PPI mod: 12; STEP block: -1; LMPTP block: -1; DNMT1 inh conf: 5; Beacon interf: 6

Screening results as filed in PubChem BioAssay.
